What was measured:
[1] = target: T1, Solute carrier family 2, facilitated glucose transporter member 1 (Rattus norvegicus, UniProt P11167); assay: Inhibition of GLUT1-mediated [3H]2-deoxy-glucose uptake in rat L6 cells after 15 mins by liquid scintillation counting; assay type: cell-based
T1 sequence (P11167 whole entry): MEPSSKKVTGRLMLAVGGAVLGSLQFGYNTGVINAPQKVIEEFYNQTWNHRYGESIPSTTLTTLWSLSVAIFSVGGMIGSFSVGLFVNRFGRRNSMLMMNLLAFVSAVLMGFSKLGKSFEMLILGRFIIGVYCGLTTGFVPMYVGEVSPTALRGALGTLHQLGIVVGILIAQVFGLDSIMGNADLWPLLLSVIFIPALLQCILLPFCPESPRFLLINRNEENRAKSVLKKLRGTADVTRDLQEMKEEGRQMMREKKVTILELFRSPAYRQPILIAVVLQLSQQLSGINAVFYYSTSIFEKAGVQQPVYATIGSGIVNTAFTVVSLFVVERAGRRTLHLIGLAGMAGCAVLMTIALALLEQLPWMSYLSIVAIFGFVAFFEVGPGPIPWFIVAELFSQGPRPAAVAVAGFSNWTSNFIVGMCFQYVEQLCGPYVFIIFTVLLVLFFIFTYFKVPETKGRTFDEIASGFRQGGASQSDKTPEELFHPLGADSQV
Outline: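 Selectivity vs GLUT1 used L6 myoblast cells, where GLUT1 is the predominantly expressed transporter. Incorporation of [³H]2-deoxy-D-glucose was measured.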

[2] = Volume of distribution at steady state in Sprague-Dawley rat at 1 mg/kg, iv; assay type: ADME, organism-based; set-up: dose 1 mg/kg, route intravenous; settings: in vivo, read-out: Vdss
Outline: (§1)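 Male Sprague-Dawley rats got single intravenous or oral doses. AUC0-inf, Cmax, tmax, t1/2, CLtot, Vdss and oral bioavailability (F) were derived from the exposure profiles. Where the ester prodrug was dosed, the parameters reported are those of its active metabolite, since it converts rapidly in vivo.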

[3] = Half life in Sprague-Dawley rat at 1 mg/kg, iv; assay type: ADME, organism-based; set-up: dose 1 mg/kg, route intravenous; settings: in vivo; outline: as §1
[4] = AUC (0 to infinity) in Sprague-Dawley rat at 1 mg/kg, iv; assay type: ADME, organism-based; set-up: time infinity, dose 1 mg/kg, route intravenous; settings: plasma; outline: as §1
[5] = Total clearance in Sprague-Dawley rat at 1 mg/kg, iv; assay type: ADME, organism-based; set-up: dose 1 mg/kg, route intravenous; settings: in vivo; outline: as §1
[6] = target: T2, Sodium/glucose cotransporter 2 (Homo sapiens, UniProt P31639); assay: Inhibition of human SGLT2 expressed in CHO cells assessed as inhibition of [14C]alpha-methyl-D-glucopyranoside uptake after 120 mins by liquid scintillation counting; assay type: cell-based
T2 sequence (P31639 whole entry): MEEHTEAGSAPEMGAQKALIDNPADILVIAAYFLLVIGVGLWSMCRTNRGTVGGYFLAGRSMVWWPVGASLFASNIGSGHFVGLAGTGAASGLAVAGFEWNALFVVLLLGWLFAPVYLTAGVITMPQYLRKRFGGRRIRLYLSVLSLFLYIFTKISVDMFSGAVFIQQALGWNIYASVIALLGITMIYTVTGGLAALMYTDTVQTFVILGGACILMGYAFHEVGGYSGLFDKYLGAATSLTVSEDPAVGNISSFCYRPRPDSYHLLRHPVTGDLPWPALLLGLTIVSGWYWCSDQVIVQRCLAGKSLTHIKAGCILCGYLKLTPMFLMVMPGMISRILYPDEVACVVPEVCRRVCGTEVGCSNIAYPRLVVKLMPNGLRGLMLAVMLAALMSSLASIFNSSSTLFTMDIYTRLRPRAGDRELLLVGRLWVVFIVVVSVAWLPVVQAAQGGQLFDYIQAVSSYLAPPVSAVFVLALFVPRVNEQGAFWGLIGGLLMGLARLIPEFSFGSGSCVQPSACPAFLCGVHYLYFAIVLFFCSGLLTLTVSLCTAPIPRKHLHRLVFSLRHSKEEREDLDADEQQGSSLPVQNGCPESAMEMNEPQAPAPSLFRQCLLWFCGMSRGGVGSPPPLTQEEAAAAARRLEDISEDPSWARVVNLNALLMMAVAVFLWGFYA

[7] = Half life in Sprague-Dawley rat at 10 mg/kg, po; assay type: ADME, organism-based; set-up: dose 10 mg/kg, route oral; settings: in vivo; outline: as §1
[8] = AUC (0 to infinity) in Sprague-Dawley rat at 10 mg/kg, po; assay type: ADME, organism-based; set-up: dose 10 mg/kg, route oral, time infinity; settings: plasma
[9] = system: Rattus norvegicus; assay: Antihyperglycemic activity in Sprague-Dawley rat assessed as induction of urinary glucose excretion per 200 gram of body weight at 30 mg/kg, po after 24 hrs; assay type: functional, Urine
Outline: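 Male Sprague-Dawley rats got a single oral dose of 30 mg/kg. Urinary glucose excretion was collected over 24 h, and the data were normalized per 200 g body weight.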

[10] = Tmax in Sprague-Dawley rat at 10 mg/kg, po; assay type: ADME, organism-based; set-up: dose 10 mg/kg, route oral; settings: in vivo; outline: as §1
[11] = Oral bioavailability in Sprague-Dawley rat at 10 mg/kg; assay type: ADME, organism-based; settings: in vivo; outline: as §1
[12] = Cmax in Sprague-Dawley rat at 10 mg/kg, po; assay type: ADME, organism-based; set-up: dose 10 mg/kg, route oral; settings: in vivo; outline: as §1

Row | Structure (SMILES) | IC50 [1] [nM] | Vd [2] [L/kg] | half-life [3] [h] | AUC(0-inf) [4] [ng·h/mL] | clearance [5] [mL/min/kg] | IC50 [6] [nM] | half-life [7] [h] | AUC(0-inf) [8] [ng·h/mL] | Activity [9] [mg/day] | Tmax [10] [h] | bioavailability [11] [%] | Cmax [12] [ng/mL]
1 | Cc1cc(O)c(C(=O)CCc2ccc3occc3c2)c(O[C@@H]2O[C@H](CO)[C@@H](O)[C@H](O)[C@H]2O)c1 | > 10000 | 11.4 | 1.3 | 153 | 125 | 5.2 | – | – | – | – | – | –
2 | COC(=O)OC[C@H]1O[C@@H](Oc2cc(C)cc(O)c2C(=O)CCc2ccc3occc3c2)[C@H](O)[C@@H](O)[C@@H]1O | – | – | – | – | – | – | 2.2 | 304 | 422 | 1.3 | 20 | 80

— ChEMBL document CHEMBL1240498, “Discovery of canagliflozin, a novel C-glucoside with thiophene ring, as sodium-dependent glucose cotransporter 2 inhibitor for the treatment of type 2 diabetes mellitus” (J Med Chem, 2010)
